Laboratory results as given in ChEMBL document CHEMBL3865799, “Synthesis of a series of novel dihydroartemisinin monomers and dimers containing chalcone as a linker and their anticancer activity” (Eur J Med Chem, 2016).

Experiments:
[1] = Cytotoxicity against human MIAPaCa2 cells assessed as cell growth inhibition at 10 uM after 48 hrs by MTT assay; type: functional; details: MIA PaCa-2, 48 h, read-out: GI
How it was run: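 Adherent lines at 70–75% confluence, grown at 37 °C in 5% CO2 with 10% FCS. Exposed 48 h to compound in DMSO (vehicle <0.2% v/v). MTT dye added 3 h before termination; formazan dissolved in DMSO, OD 570 nm with 620 nm reference. Growth inhibition expressed as % of untreated; IC50 taken from the dose series.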

[2] = Cell cycle arrest in human HL60 cells assessed as accumulation at subG0 phase at 1 uM after 24 hrs by propidium iodide-DNA fluorescence based FACS analysis (reference value: 5 %); type: functional; details: HL-60
How it was run: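 HL-60 cells seeded at 0.5 × 10^6 cells/ml, exposed 24 h to compound (DMSO vehicle, <0.2% v/v). Pelleted at 400×g, PBS-washed, fixed in 70% ethanol at 4 °C overnight. RNase A treatment at 37 °C for 1.30 h, then propidium iodide staining for 20 min. Flow cytometry on 10,000 events, FL2-A vs FL2-W; subG0 (apoptotic) and phase populations gated.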

HL-60 = assay: Induction of apoptosis in human HL60 cells assessed as cell shrinkage after 24 hrs phase contrast microscopic analysis; type: functional, cell-based
How it was run: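 HL-60 cells at 0.5 × 10^6 cells/ml treated 24 h with compound at 0.2, 0.5, 1 or 5 (DMSO vehicle). Treated and control cells photographed under a phase contrast microscope at 20× and scored for morphology.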

In the case of `C[C@H]1[C@@H](OCCOc2cccc(C(=O)/C=C/c3ccc(O)cc3)c2)O[C@@H]2O[C@@]3(C)CC[C@H]4[C@H](C)CC[C@@H]1[C@@]24OO3`, the inhibition of growth at 10 µM [1] was 15.1%, the Activity [2] was 65% and the Activity (HL-60) was “Dose-dependent effect”.
For `C[C@H]1[C@@H](OCCOc2ccc(/C=C/C(=O)c3ccc(O)cc3)cc2)O[C@@H]2O[C@@]3(C)CC[C@H]4[C@H](C)CC[C@@H]1[C@@]24OO3`, the inhibition of growth at 10 µM [1] was 16.8% and the Activity (HL-60) was “Dose-dependent effect”.
